Assay: Toxicity liver stage against HepG2, at 10uM
Assay type: cell-based
Parameters: test concentration 10 uM, cell line HepG2-A16-CD81EGFP
Conditions: human, HepG2-A16-CD81EGFP cells; read-out: INHIBITION
Method in brief: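 Uninfected HepG2-A16-CD81EGFP cells, 3 × 10^3 per well, 1536-well, plated on prespotted compound at 10 μM final, parasite-free screening media added to match infected plates; puromycin 10 μM positive, DMSO 0.5% negative; run in parallel with 48 h PbLuc assay at 37 °C, 5% CO2; viability by CellTiter-Glo luminescence, normalized to controls.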
With `CCOC(=O)C1(Cc2cccc(OC)c2)CCN(Cc2ccon2)CC1` the cytotoxicity at 10 µM was 2.61%.
Work on `c1cncc(-c2nnc([C@H]3CCN(CC4CCCCC4)C3)o2)c1` yielded a cytotoxicity at 10 µM of -6.72%.
`CC(O)(CNC(=O)c1c(F)cccc1Cl)c1ccco1` (stereo unspecified) gave a cytotoxicity at 10 µM of 2.22%.
In the case of `CN1CCCN(C(=O)c2nc3c(n2C)CCN(c2ncccn2)C3)CC1`, the cytotoxicity at 10 µM was -9.18%.
`CCNC(=O)c1ccc2ccc(N(CC)CC)n2c1` showed a cytotoxicity at 10 µM of 1.67%.
In the case of `CNC(=O)[C@H]1C[C@@H]2CN(c3cc(OC)ncn3)C[C@@H]2N1C(C)C`, the cytotoxicity at 10 µM was -8.84%.
`Cc1cccc(CO[C@H]2CO[C@@]3(CCN(S(=O)(=O)N(C)C)C3)C2)n1` gave a cytotoxicity at 10 µM of 7.7%.
Compound `Cc1cc(-c2cccc(C(=O)O)c2)nc(C2CCN(C(C)C)CC2)n1` has a cytotoxicity at 10 µM of -0.723%.
In the case of `Cn1nccc1CCC(=O)N1CCCC(Cc2cccnc2)C1` (stereo unspecified), the cytotoxicity at 10 µM was -3.14%.
Compound `Cc1cccc(C(C)C)c1NC(=O)NCCN(C(C)C)C(C)C` has a cytotoxicity at 10 µM of -8.98%.
Compound `CC(c1nc(C2CC2)no1)N1CCc2c(ncn2C)C1` (stereo unspecified) has a cytotoxicity at 10 µM of 1.09%.
For `COc1ccnc(N2CCN(Cc3ncc(-c4ccccc4)o3)CC2)n1`, the cytotoxicity at 10 µM was -10.2%.
`CCc1cc(CNC(=O)N(C2CC2)C(C)c2ccco2)[nH]n1` (stereo unspecified) showed a cytotoxicity at 10 µM of 4.18%.
With `COc1ccc(CNC(C)c2ccc(Cl)cc2)c(OC)c1OC` (stereo unspecified) the cytotoxicity at 10 µM was 7.74%.
In the case of `CCc1nc(NS(=O)(=O)c2ccc(F)cc2Cl)no1`, the cytotoxicity at 10 µM was 0.528%.
In the case of `Cc1cnn(C2CCN(Cc3ccccc3)C2)c1N` (stereo unspecified), the cytotoxicity at 10 µM was -3.76%.
`NC(=O)NC(=O)CCSc1ccccc1Cl` showed a cytotoxicity at 10 µM of 11.8%.
In the case of `Cc1ccc(S(=O)(=O)NC(=O)CCOCC(C)C)s1`, the cytotoxicity at 10 µM was -5.36%.
With `Cc1c(C(=O)NCC(C)C)nnn1-c1cccc2c1CCN(C)C2` the cytotoxicity at 10 µM was -7.69%.
`Cc1[nH]c2ccccc2c1-c1ccnc(N[C@H](CO)CC(C)C)n1` showed a cytotoxicity at 10 µM of 0.97%.
Compound `OC1(CN2CCCC2)COCCN(c2ncnc3[nH]cnc23)C1` (stereo unspecified) has a cytotoxicity at 10 µM of 0.458%.
`Cc1csc2c(N3CCC(NCCCC4CCOC4)CC3)ncnc12` (stereo unspecified) showed a cytotoxicity at 10 µM of 3.3%.
For `Cc1nccn1CCN1C(=O)CC2(CCCC2)CC1=O`, the cytotoxicity at 10 µM was -2.11%.
In the case of `COc1c(C)cnc(CN2CCCCC2CCN2CCOCC2)c1C` (stereo unspecified), the cytotoxicity at 10 µM was -4.27%.
In the case of `CCc1csc(CNc2cc(C)nc(-c3cccnc3)n2)n1`, the cytotoxicity at 10 µM was 4.83%.
Compound `CC(=O)NCc1nnc2n1CCN(c1ncnc3c1CCC3)CC2` has a cytotoxicity at 10 µM of 13%.
In the case of `CN1CCCC1c1ccc(C(=O)Nc2c3c(nn2C)CCC3)s1` (stereo unspecified), the cytotoxicity at 10 µM was -7.3%.
`CSCCNc1ccc(C(=O)N(C)Cc2ccc3ccccc3n2)cn1` gave a cytotoxicity at 10 µM of 9.65%.
`CSc1nccc(N2C[C@@H](CN3CCCCC3)[C@@H](CO)C2)n1` gave a cytotoxicity at 10 µM of -3.59%.
Work on `Cc1ccc(C)c(C(=O)Nc2ccc(OC3CCN(C)CC3)cc2)c1` yielded a cytotoxicity at 10 µM of 8.97%.
For `COC(=O)c1ccc(CNCc2ccn(C)n2)cc1`, the cytotoxicity at 10 µM was -2.64%.
`Cn1cc(C2CCCN2Cc2csc(C(C)(C)C)n2)cn1` (stereo unspecified) showed a cytotoxicity at 10 µM of -4.87%.
For `CC(C)c1n[nH]c(C(=O)Nc2cc[nH]n2)c1Br`, the cytotoxicity at 10 µM was -9.73%.
Work on `CCN1CCN(CC(O)c2ccc(OC(F)(F)F)cc2)CC1` (stereo unspecified) yielded a cytotoxicity at 10 µM of -4.47%.
`Nc1nc(C(=O)NCC2CCC3(CCNCC3)CO2)cs1` (stereo unspecified) showed a cytotoxicity at 10 µM of 21%.
Compound `Cn1cc(CNC2CCc3c(ccc(=O)n3Cc3cccnc3)C2)cn1` (stereo unspecified) has a cytotoxicity at 10 µM of -108%.
With `Cc1ccc(CN2CCOC3(CCN(C(=O)C4CC=CC4)CC3)C2)cc1` the cytotoxicity at 10 µM was 15.5%.
Work on `CN(C)C(=O)C1CCC2(CCN(Cc3cnn(C)c3)CC2)C1` (stereo unspecified) yielded a cytotoxicity at 10 µM of 5.01%.
Compound `COCCN1CCC2(CC1)CC(NC(=O)C(C)C)c1ccccc1O2` (stereo unspecified) has a cytotoxicity at 10 µM of 3.82%.
Compound `COCCN1C(=O)C2(CCN(CC3CC3)CC2)c2ccccc21` has a cytotoxicity at 10 µM of -115%.
`CC(C)OCCCN(CC(=O)N1CCNCC1)C(=O)c1ccc(F)cc1` showed a cytotoxicity at 10 µM of 8.85%.
Compound `COCCN1CCO[C@H]2CCN(C(=O)c3ccnnc3)CC[C@@H]21` has a cytotoxicity at 10 µM of 0.196%.
With `CNC(=O)CC1CC2(CCN(c3ncccn3)CC2)c2ccccc21` (stereo unspecified) the cytotoxicity at 10 µM was 11.6%.
Work on `Cc1nc(C2(O)CCCNCC2)sc1CCOc1ccccc1Cl` (stereo unspecified) yielded a cytotoxicity at 10 µM of -28.1%.
Work on `COCCN1CCCn2cnc(CNC3CCCC3)c2C1` yielded a cytotoxicity at 10 µM of 4.92%.
`Cc1ccnn1CCC(=O)N1C[C@@H]2CC[C@H]1CN(CC(=O)N(C)C)C2` showed a cytotoxicity at 10 µM of 8.42%.
